WT yeast gro inh: growth inhibition of WT yeast, mitochondrial fusion screen | mitochondrial fusion phenotypic screen, WT strain | inhibition, % at 10 µM | 190,000 tested, 2.1% active; in the data active = inhibition above about 58%; tested in S. cerevisiae
NPY-Y2 PAM-ag: potentiates or activates human NPY-Y2 receptor; 220,000 tested, 0.45% active; cells expressing NPY-Y2, potentiator/agonist read-out; AID 1359; P49146; activation, % at 3.6 µM; in the data active = activation above about 27%;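 note: cells stimulated with NPY near EC25 plus isoproterenol at EC100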
NPY Y1 blocker: blocks the human neuropeptide Y Y1 receptor; inhibition, % at 3.6 µM; HEK293-CNG Y1 cells, membrane potential fluorescence; NPY at EC95, then isoproterenol; P25929; 200,000 tested, 1% active;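 active = inhibition above the campaign mean inhibition of all tested compounds plus 3 SD, cut at about 20% in these data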
Target sequence (P25929 whole entry, looked up): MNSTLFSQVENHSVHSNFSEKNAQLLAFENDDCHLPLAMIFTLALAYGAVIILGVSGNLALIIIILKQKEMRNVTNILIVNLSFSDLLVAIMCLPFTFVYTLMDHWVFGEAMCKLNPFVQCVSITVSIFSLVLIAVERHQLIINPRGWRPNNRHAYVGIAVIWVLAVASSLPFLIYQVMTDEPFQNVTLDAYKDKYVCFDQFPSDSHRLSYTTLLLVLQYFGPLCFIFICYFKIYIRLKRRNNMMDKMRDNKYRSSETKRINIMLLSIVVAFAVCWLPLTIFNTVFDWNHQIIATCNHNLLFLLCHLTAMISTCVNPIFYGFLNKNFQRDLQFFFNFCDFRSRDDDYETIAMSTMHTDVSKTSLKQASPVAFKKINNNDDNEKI
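Assay system: HEK293 Y1/CNG channel cell line; Doses: single compound dose of 3.6 µM, 0.4% DMSO; Timing: dye 3 h, compound 60 min room temperature, stimulation 45 min; Technique: Membrane-potential fluorescent dye readout; Measure: % inhibition of NPY effect.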
NPY Y2 blocker: blocks the human neuropeptide Y Y2 receptor. 140,000 tested, 0.99% active. inhibition, % at 2.7 µM. P49146. NPY-Y2 expressing cells, antagonist mode; in the data active = inhibition above about 17%
NPY-Y1 PAM-ag: human NPY-Y1 potentiation or agonism, primary screen. P25929. NPY-Y1 expressing cells, potentiator/agonist activation. activation, % at 3.6 µM. 220,000 tested, 0.37% active. AID 1304; in the data active = activation above about 33%, passing the limit was not always enough;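 note: cells stimulated with NPY at EC10 then isoproterenol at EC100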
RAM network inh: blocks the yeast RAM network; S. cerevisiae dse1pr::URA3 reporter, 5-FOA growth OD615, 2 d; analog-sensitive cbk1-as2 kinase mutant strain; inhibition, % at 50 µM; 190,000 tested, 1.8% active;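 active = inhibition above a set limit, 3 SD over mean compound inhibition, cut at about 8.4% in these data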;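 note: inhibition rescues growth on 5-FOA so higher OD means more RAM inhibition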
Large screens that a line does not name were inactive. The list is not random: actives were taken first. Their share in the collection is about 4.9%.

CC(C)C12CN3CCN(CC(C3)C1O)C2 (stereo not drawn)	WT yeast gro inh 59
Cn1cccc1/C=C1\C(=O)NC(=O)N(Cc2ccccc2Cl)C1=O	none (no result: NPY Y2 blocker)
CN1CCN(c2ccc([N+](=O)[O-])cc2Cl)CC1	none (no result: NPY Y2 blocker)
CC(=O)Nc1ccc(C(c2c(O)c3ccccc3oc2=O)c2c(C)n(C)n(-c3ccccc3)c2=O)cc1 (stereo not drawn)	none (no result: NPY Y2 blocker)
c1ccc(CCNCc2ccccc2)cc1	none
CCOc1nc(NC(C)C)nc(N2CC3CC(C2)c2cccc(=O)n2C3)n1 (stereo not drawn)	none (no result: NPY Y2 blocker)
O=C(c1ccccc1F)c1cn(Cc2ccc(F)cc2)c2ccccc12	none
COc1ccc(-n2cnc3cc(C(=O)N4CCC5(CC4)OCCO5)ccc32)cc1	none (no result: NPY Y2 blocker)
Cc1ccc(OCC(=O)Nc2ccc(Cl)cc2C(=O)c2ccccc2)cc1	RAM network inh 9.4
CCCCCSc1cc(OC)c(CCNC)cc1OC	none
Cc1c(C(c2ccc(Cl)cc2Cl)c2c(O)c3ccccc3oc2=O)c(=O)n(-c2ccccc2)n1C (stereo not drawn)	WT yeast gro inh 75 (no result: NPY Y2 blocker)
O=C(N/N=C/c1c(O)n(CCc2ccc(F)cc2)c(=O)[nH]c1=O)c1ccncc1	RAM network inh 8.6 (no result: NPY Y2 blocker)
COc1ccc([N+](=O)[O-])cc1N=Cc1c(O)n(CCc2ccccc2)c(=O)n(C(C)C)c1=O	RAM network inh 11
Cc1nn(Cc2ccccc2)c(C)c1C=C1C(=O)NC(=O)NC1=O	none
CCOC(=O)C(O)(c1ccc(NC(=S)NC(=O)c2ccc(Cl)cc2Cl)c(C)c1)C(F)(F)F (stereo not drawn)	WT yeast gro inh 77
Cc1ccc(N(C)C(=O)Oc2ccc(C(=O)c3ccc(Cl)cc3)cc2)cc1	none
CCCCCCCSc1cc(OC)c(CCNC)cc1OC	WT yeast gro inh 94
CCOC(=O)c1c(C)n(Cc2ccccc2)c2ccc(OCC(O)Cn3nc(C)cc3C)cc12 (stereo not drawn)	WT yeast gro inh 66
COC(=O)C(O)(c1ccc(NC(=S)NC(=O)c2ccc(Cl)cc2Cl)c(C)c1)C(F)(F)F (stereo not drawn)	WT yeast gro inh 75, RAM network inh 9.3
CCOP(=O)(Cc1cc(C(=O)CC)c(C)o1)OCC	none (no result: WT yeast gro inh, NPY Y1 blocker, NPY Y2 blocker, RAM network inh)
C=C(C=O)CC1CC(O)[C@]2(C)OC3CC4OC5C[C@]6(C)O[C@]7(C)CCC8OC9C[C@]%10(C)OC%11C(C)=CC(=O)OC%11CC%10OC9C[C@@H](C)C8OC7CC6O[C@]5(C)CC5OC5C4OC3CC2O1 (stereo partly drawn)	WT yeast gro inh 82 (no result: NPY Y2 blocker)
CCC12CN3CCN(CC(C3)C1O)C2 (stereo not drawn)	none
O=C1NC(=O)N(c2ccccc2)C(=O)/C1=C/c1ccc(Sc2ccccc2)o1	none
CSc1nnc(C2CCNCC2)n1C	WT yeast gro inh 65
O=c1[nH]c(=O)n(Cc2ccco2)c(O)c1/C=N/N1CCCCC1	none
Cc1oc(-c2ccccc2)nc1CN1C(=O)C(C)N=C(c2ccccc2F)c2cc(Cl)ccc21 (stereo not drawn)	WT yeast gro inh 80
CNC(C(=O)c1ccccc1)C(OC)c1ccccc1 (stereo not drawn)	WT yeast gro inh 80
CCOC(=O)C(O)(c1ccc(NC(=S)NC(=O)c2ccc(Cl)cc2Cl)cc1)C(F)(F)F (stereo not drawn)	none
CCn1c(O)c(C=NCCN2CCOCC2)c(=O)n(CC)c1=S	none (no result: WT yeast gro inh, NPY Y1 blocker, NPY Y2 blocker, RAM network inh)
Oc1ccccc1/C=N/NP(=S)(c1ccccc1)c1ccccc1	RAM network inh 8.6 (no result: NPY Y2 blocker)
N=c1c2c(n(Cc3ccc(Cl)cc3Cl)c3c1CCC3)CCCC2	WT yeast gro inh 70
CCOC(=O)c1c(NC(NC(=O)CF)C(Cl)(Cl)Cl)sc2c1CCCC2 (stereo not drawn)	WT yeast gro inh 69
O=C(NC1CCCCC1)Oc1cc2oc(=O)sc2cc1Cl	none (no result: WT yeast gro inh, NPY Y1 blocker, NPY Y2 blocker, RAM network inh)
CC(=O)OC(C)(C)/C=C/C(=O)[C@](C)(O)[C@H]1[C@H](O)C[C@@]2(C)[C@@H]3CC=C4[C@H](C[C@H](O)C(=O)C4(C)C)[C@]3(C)C(=O)C[C@]12C	NPY Y1 blocker 108
CCCCCCC(=O)c1c(O)n(-c2ccccc2OC)c(=O)[nH]c1=O (tested in a mixture with another compound)	none (no result: WT yeast gro inh, NPY Y1 blocker, NPY Y2 blocker, RAM network inh)
O=c1c2ccccc2[nH]c(=S)n1-c1ccc2c(c1)OCO2	WT yeast gro inh 63
O=c1[nH]c(=S)n(CCC2=CCCCC2)c(O)c1C=NC1CCN(Cc2ccccc2)CC1	WT yeast gro inh 78
CCOc1cc(CNCCc2c[nH]c3ccccc23)cc(Cl)c1OCC	WT yeast gro inh 86
CSc1ccc(C(c2c(O)c3ccccc3oc2=O)c2c(C)n(C)n(-c3ccccc3)c2=O)cc1 (stereo not drawn)	none (no result: NPY Y2 blocker)
COC(=O)C(O)(c1ccc(NC(=S)NC(=O)c2ccc(Cl)cc2Cl)cc1)C(F)(F)F (stereo not drawn)	none
CCOC(=O)C1=C(NC(=S)NC(=O)c2ccccc2)c2ccccc2CC12CCCC2	WT yeast gro inh 73
COc1ccc(CCn2c(O)c(C=Nc3ccccc3F)c(=O)[nH]c2=O)cc1OC	none (no result: WT yeast gro inh, NPY Y1 blocker, NPY Y2 blocker, RAM network inh)
CCOC(=O)c1c(C)n(Cc2ccccc2)c2ccc(OCC(O)Cn3nc(C)nc3C)cc12 (stereo not drawn)	none
CCOC(=O)C1=C(N)OC(C)=C(C(=O)OCCOC)C12C(=O)Nc1ccccc12 (stereo not drawn)	none
Clc1ccccc1CN1CCN(c2cccc3[nH]ccc23)CC1	none (no result: WT yeast gro inh, NPY Y1 blocker, NPY Y2 blocker, RAM network inh)
Nc1c(C(=O)NCCCc2ccccc2)c2nc3ccccc3nc2n1Cc1cccs1	none
Cc1c(C(c2ccc(Br)cc2)c2c(O)c3ccccc3oc2=O)c(=O)n(-c2ccccc2)n1C (stereo not drawn)	RAM network inh 10 (no result: NPY Y2 blocker)
Cc1nn(Cc2ccc(Cl)cc2Cl)c(Cl)c1C(=O)O	none (no result: NPY Y2 blocker)
O=C1CC(=O)N(c2ccc3c(c2)OCO3)C(=O)N1	none
COc1ccccc1Cn1c(SCC(=O)C(C)(C)C)nc2cc(C(=O)N3CCC4(CC3)OCCO4)ccc2c1=O	RAM network inh 11 (no result: NPY Y2 blocker)
O=C(N/N=C/c1c(O)n(CCc2ccccc2)c(=O)[nH]c1=O)c1ccncc1	none
Cc1ccc(/C=C2\C(=O)NC(=S)N(c3ccc(F)cc3)C2=O)s1	none (no result: NPY Y2 blocker)
C[C@@H]1O[C@@H](O[C@H]2C[C@@H](O)[C@]3(CO)[C@H]4[C@H](O)C[C@]5(C)[C@@H](C6COC(=O)C6)CC[C@]5(O)[C@@H]4CC[C@]3(O)C2)[C@H](O)[C@H](O)[C@H]1O (stereo partly drawn)	NPY Y1 blocker 46, NPY Y2 blocker 24
CCN1/C(=C\C=C\C2=[N+](CC)c3ccccc3C2(C)C)C(C)(C)c2ccccc21	NPY Y1 blocker active, NPY Y2 blocker active
O=C(c1ccccc1F)c1cn(Cc2ccccc2)c2ccccc12	RAM network inh 11
